Experimental data: publication PMC4607043 (International journal of biological macromolecules, 2015)

Assays:
ATP synthase = settings: cited from earlier work
[1] = test system: membrane bound F1Fo ATP synthase mutant βD380R; test: Inhibition of ATPase activity, βD380R; assay type: biochemical, Escherichia coli; settings: at maximal inhibition, preincubated 60 min at room temperature, pH 8.0
Procedure, shortened: (§1)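 Wild-type or mutant membrane-bound F1Fo was prepared by French press, washed, and taken up in 50 mM TrisSO4 pH 8.0, 2.5 mM MgSO4. It was preincubated with a range of test peptide concentrations for 60 min at room temperature, then assayed with 10 mM NaATP, 4 mM MgCl2, 50 mM TrisSO4 pH 8.5 for 5–10 min using 20–30 µg protein. Reactions were stopped with SDS (3.3% final) and Pi read at OD700 (Taussky–Shorr). Activity is relative to wild type without peptide, from duplicate tubes and two or more membrane preparations.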

[2] = test system: membrane bound F1Fo ATP synthase mutant βD386R; test: Inhibition of ATPase activity, βD386R; assay type: biochemical, Escherichia coli; settings: at maximal inhibition, preincubated 60 min at room temperature, pH 8.0
Procedure, shortened: as §1

[3] = test system: membrane bound F1Fo ATP synthase mutants βD380A/Q/R or βD386A/Q/R; test: Inhibition of ATPase activity, single mutants as a group; assay type: biochemical, Escherichia coli; settings: for inhibition of ATPase, single mutants (in words): single mutations with replacement of Asp to Ala, Gln, or Arg
Procedure, shortened: as §1

[4] = test system: membrane bound F1Fo ATP synthase double mutants βD380A/βD386A, βD380Q/βD386Q, or βD380R/βD386R; test: Inhibition of ATPase activity, double mutants as a group; assay type: biochemical, Escherichia coli
Procedure, shortened: as §1

Wild-type (pBWU13.4/DK8) [5] = test: Growth on succinate plates; assay type: cell-based, E. coli; settings: 3 days, estimated by eye, means of four to six experiments
Procedure, shortened: (§2)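 E. coli DK8 carrying plasmid-borne ATP synthase genes (wild-type pBWU13.4; mutants made by site-directed mutagenesis and sequence-verified) were grown on plates with succinate as the non-fermentable carbon source, with or without test peptide. Growth was scored by eye after 3 days on a scale from ++++ (normal/heavy) to − (none). Values are means of four to six experiments.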

βY331W [6] = test: Growth on succinate plates; assay type: cell-based, E. coli; settings: 3 days, estimated by eye, means of four to six experiments
Procedure, shortened: as §2

βD380A [7] = test: Growth on succinate plates; assay type: cell-based, E. coli; settings: 3 days, estimated by eye, means of four to six experiments
Procedure, shortened: as §2

βD380Q [8] = test: Growth on succinate plates; assay type: cell-based, E. coli; settings: 3 days, estimated by eye, means of four to six experiments
Procedure, shortened: as §2

βD380R [9] = test: Growth on succinate plates; assay type: cell-based, E. coli; settings: 3 days, estimated by eye, means of four to six experiments
Procedure, shortened: as §2

βD386A [10] = test: Growth on succinate plates; assay type: cell-based, E. coli; settings: 3 days, estimated by eye, means of four to six experiments
Procedure, shortened: as §2

βD386Q [11] = test: Growth on succinate plates; assay type: cell-based, E. coli; settings: 3 days, estimated by eye, means of four to six experiments
Procedure, shortened: as §2

βD386R [12] = test: Growth on succinate plates; assay type: cell-based, E. coli; settings: 3 days, estimated by eye, means of four to six experiments
Procedure, shortened: as §2

βD380A/βD386A [13] = test: Growth on succinate plates; assay type: cell-based, E. coli; settings: 3 days, estimated by eye, means of four to six experiments
Procedure, shortened: as §2

βD380Q/βD386Q [14] = test: Growth on succinate plates; assay type: cell-based, E. coli; settings: 3 days, estimated by eye, means of four to six experiments
Procedure, shortened: as §2

βD380R/βD386R [15] = test: Growth on succinate plates; assay type: cell-based, E. coli; settings: 3 days, estimated by eye, means of four to six experiments
Procedure, shortened: as §2

Wild-type (pBWU13.4/DK8) [16] = test: Growth yield in limiting glucose; assay type: cell-based, E. coli; settings: 3–5 mM glucose, wild type in absence of peptides = 100%, means of four to six experiments
Procedure, shortened: (§3)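 Measures oxidative plus substrate-level phosphorylation as growth on limiting glucose (3–5 mM). The host is E. coli DK8 carrying plasmid pBWU13.4, which encodes all ATP synthase genes, or site-directed βD380/βD386 mutants built on a βY331W background; mutations were confirmed by sequencing. Cultures were grown with or without each of two C-amidated test peptides (>95% HPLC purity, dissolved in deionized water). pUC118/DK8 served as the null strain.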

Null (pUC118/DK8) = test: Growth yield in limiting glucose; assay type: cell-based, E. coli; settings: 3–5 mM glucose, wild type in absence of peptides = 100%, means of four to six experiments
βY331W [17] = test: Growth yield in limiting glucose; assay type: cell-based, E. coli; settings: 3–5 mM glucose, wild type in absence of peptides = 100%, means of four to six experiments
Procedure, shortened: as §3

βD380A [18] = test: Growth yield in limiting glucose; assay type: cell-based, E. coli; settings: 3–5 mM glucose, wild type in absence of peptides = 100%, means of four to six experiments
Procedure, shortened: as §3

βD380Q [19] = test: Growth yield in limiting glucose; assay type: cell-based, E. coli; settings: 3–5 mM glucose, wild type in absence of peptides = 100%, means of four to six experiments
Procedure, shortened: as §3

βD380R [20] = test: Growth yield in limiting glucose; assay type: cell-based, E. coli; settings: 3–5 mM glucose, wild type in absence of peptides = 100%, means of four to six experiments
Procedure, shortened: as §3

βD386A [21] = test: Growth yield in limiting glucose; assay type: cell-based, E. coli; settings: 3–5 mM glucose, wild type in absence of peptides = 100%, means of four to six experiments
Procedure, shortened: as §3

βD386Q [22] = test: Growth yield in limiting glucose; assay type: cell-based, E. coli; settings: 3–5 mM glucose, wild type in absence of peptides = 100%, means of four to six experiments
Procedure, shortened: as §3

βD386R [23] = test: Growth yield in limiting glucose; assay type: cell-based, E. coli; settings: 3–5 mM glucose, wild type in absence of peptides = 100%, means of four to six experiments
Procedure, shortened: as §3

βD380A/βD386A [24] = test: Growth yield in limiting glucose; assay type: cell-based, E. coli; settings: 3–5 mM glucose, wild type in absence of peptides = 100%, means of four to six experiments
Procedure, shortened: as §3

βD380Q/βD386Q [25] = test: Growth yield in limiting glucose; assay type: cell-based, E. coli; settings: 3–5 mM glucose, wild type in absence of peptides = 100%, means of four to six experiments
Procedure, shortened: as §3

βD380R/βD386R [26] = test: Growth yield in limiting glucose; assay type: cell-based, E. coli; settings: 3–5 mM glucose, wild type in absence of peptides = 100%, means of four to six experiments
Procedure, shortened: as §3

wild type E. coli cells = test: Growth in presence of peptides, wild-type; assay type: cell-based; settings: succinate plates and limiting glucose
Procedure, shortened: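 Wild-type DK8/pBWU13.4 was grown with test peptide on succinate plates, scored by eye after 3 days, and in limiting glucose (3–5 mM). Glucose growth yield is expressed relative to wild type without peptide, set as 100%. Values are means of four to six experiments.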

mutant E. coli cells = test: Growth in presence of peptides, mutants; assay type: cell-based; settings: succinate plates and limiting glucose

## melittin
ATP synthase
  ATPase inhibitory activity (in words): strongly inhibited

## O=[N+]([O-])c1ccc(Cl)c2nonc12 [NBD-Cl]
ATP synthase
  maximal inhibition of mutant or wild-type ATP synthase (in words): partially or incompletely inhibited

## [Cl][Sc]([Cl])[Cl] [ScCl3]
ATP synthase
  maximal inhibition of mutant or wild-type ATP synthase (in words): partially or incompletely inhibited

## melittin-amide
[1]
  residual ATPase activity: 80%
[2]
  prevention of inhibition (residual activity): 80%
[3]; all of the mutations used in this study (single and double)
  refractoriness of mutants to peptide induced inhibition (in words): refractory
[3]
  inhibition of ATPase, single mutants (in words): decreased inhibition
[3]; listed as c-terminal amide bound melittin
  inhibition of ATPase, single mutants (in words): only partial inhibition
[4]
  inhibition of ATPase, double mutants (in words): very little or no inhibition
Wild-type (pBWU13.4/DK8) [5]
  Growth on succinate plates: ±/±
βY331W [6]
  Growth on succinate plates: ±/±
βD380A [7]
  Growth on succinate plates: +++/+++
βD380Q [8]
  Growth on succinate plates: +++/+++
βD380R [9]
  Growth on succinate plates: +++/+++
βD386A [10]
  Growth on succinate plates: +++/+++
βD386Q [11]
  Growth on succinate plates: +++/+++
βD386R [12]
  Growth on succinate plates: +++/+++
βD380A/βD386A [13]
  Growth on succinate plates: +++/+++
βD380Q/βD386Q [14]
  Growth on succinate plates: +++/+++
βD380R/βD386R [15]
  Growth on succinate plates: ++/++
Wild-type (pBWU13.4/DK8) [16]
  Growth yield in limiting glucose: 20%
Null (pUC118/DK8)
  Growth yield in limiting glucose: 43%
βY331W [17]
  Growth yield in limiting glucose: 22%
βD380A [18]
  Growth yield in limiting glucose: 89%
βD380Q [19]
  Growth yield in limiting glucose: 90%
βD380R [20]
  Growth yield in limiting glucose: 82%
βD386A [21]
  Growth yield in limiting glucose: 79%
βD386Q [22]
  Growth yield in limiting glucose: 74%
βD386R [23]
  Growth yield in limiting glucose: 70%
βD380A/βD386A [24]
  Growth yield in limiting glucose: 75%
βD380Q/βD386Q [25]
  Growth yield in limiting glucose: 72%
βD380R/βD386R [26]
  Growth yield in limiting glucose: 66%
Wild type E. coli cells
  growth of wild-type cells in presence of peptide (in words): abrogated growth
Mutant E. coli cells
  growth of mutant cells in presence of peptide (in words): not much affected

## [N-]=[N+]=[N-].[Na+] [NaN3]
ATP synthase
  maximal inhibition of mutant or wild-type ATP synthase (in words): partially or incompletely inhibited

## [Cl][Al]([Cl])[Cl] [AlCl3]
ATP synthase
  maximal inhibition of mutant or wild-type ATP synthase (in words): partially or incompletely inhibited
